From ChEMBL document CHEMBL1154715, “Identification of benzofuro[2,3-b]quinoline derivatives as a new class of antituberculosis agents” (Eur J Med Chem, 2010)
≈ marks a conversion by molar mass, not a printed value.

Columns and labels:
[1] = system: Mycobacterium tuberculosis; experiment: Antitubercular activity against Mycobacterium tuberculosis H37Rv ATCC 27294 by microplate Alamar blue assay; type: functional
In short: (§1)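 M. tuberculosis H37Rv (ATCC 27294) in BACTEC 12B medium; broth microdilution, Microplate Alamar Blue readout. MIC taken as lowest concentration giving 90% reduction in fluorescence versus controls.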

[2] = system: Vero; experiment: Cytotoxicity against african green monkey Vero cells after 72 hrs by MTT assay; type: cell-based, Chlorocebus sabaeus
[3] = Selectivity index, ratio of IC50 for african green monkey Vero cells to MIC for Mycobacterial tuberculosis H37Rv ATCC 27294; type: functional
In short: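 SI calculated as IC50/MIC, where MIC (H37Rv, Alamar Blue microdilution in BACTEC 12B medium) is the lowest concentration cutting fluorescence 90% versus controls.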

[4] = system: MCF7; experiment: Cytotoxicity against human MCF7 cells at 20 ug/ml after 48 hrs by SRB assay; type: functional
In short: (§2)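 MCF7, NCI-H460 and SF-268 cells were kept in RPMI-1640 with 5% fetal bovine serum, then seeded and preincubated in microtiter plates. Compound was added at two fixed concentrations and incubated for 48 h. The endpoint was sulforhodamine B protein staining, reported as percent growth of treated cells relative to untreated controls.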

[5] = system: MCF7; experiment: Cytotoxicity against human MCF7 cells at 4 ug/ml after 48 hrs by SRB assay; type: functional; in short: as §2
[6] = system: NCI-H460; experiment: Cytotoxicity against human NCI-H460 cells at 20 ug/ml after 48 hrs by SRB assay; type: functional; in short: as §2
[7] = system: NCI-H460; experiment: Cytotoxicity against human NCI-H460 cells at 4 ug/ml after 48 hrs by SRB assay; type: functional; in short: as §2
[8] = system: SF-268; experiment: Cytotoxicity against human SF268 cells at 20 ug/ml after 48 hrs by SRB assay; type: functional; in short: as §2
[9] = system: SF-268; experiment: Cytotoxicity against human SF268 cells at 4 ug/ml after 48 hrs by SRB assay; type: functional; in short: as §2
[10] = system: Mycobacterium tuberculosis; experiment: Antitubercular activity against Mycobacterium tuberculosis H37Rv ATCC 27294 at <0.2 ug/ml by microplate Alamar blue assay; type: functional; in short: as §1

Structure (SMILES): c1ccc(Nc2c3ccccc3nc3oc4ccccc4c23)cc1
- MIC [1]: 5.35 mg/L (≈ 17.2 µM)
- IC50 [2]: 6.14 mg/L (≈ 19.8 µM)
- Selectivity Index [3]: 1.15
- Activity [4]: 44%
- Activity [5]: 118%
- Activity [6]: 53%
- Activity [7]: 104%
- Activity [8]: 76%
- Activity [9]: 118%

Structure (SMILES): CCOc1c2ccccc2nc2oc3ccccc3c12
- MIC [1]: 1.44 mg/L (≈ 5.47 µM)
- IC50 [2]: 10.34 mg/L (≈ 39.3 µM)
- Selectivity Index [3]: 7.18
- Activity [4]: 77%
- Activity [5]: 99%
- Activity [6]: 84%
- Activity [7]: 92%
- Activity [8]: 90%
- Activity [9]: 86%

Structure (SMILES): CC(=O)c1ccc(Nc2c3ccccc3nc3oc4ccccc4c23)cc1
- MIC [1]: 14.6 mg/L (≈ 41.3 µM)
- Activity [4]: 49%
- Activity [5]: 106%
- Activity [6]: 20%
- Activity [7]: 64%
- Activity [8]: 63%
- Activity [9]: 109%

Structure (SMILES): COc1ccc(Nc2c3ccccc3nc3oc4ccccc4c23)cc1
- MIC [1]: 2.63 mg/L (≈ 7.73 µM)
- IC50 [2]: 3.63 mg/L (≈ 10.7 µM)
- Selectivity Index [3]: 1.38
- Activity [4]: 35%
- Activity [5]: 109%
- Activity [6]: 17%
- Activity [7]: 83%
- Activity [8]: 87%
- Activity [9]: 111%

Structure (SMILES): CC(=O)c1ccc(Oc2c3ccccc3nc3oc4ccccc4c23)cc1
- MIC [1]: > 100 mg/L
- Activity [4]: 88%
- Activity [5]: 100%
- Activity [6]: 62%
- Activity [7]: 104%
- Activity [8]: 100%
- Activity [9]: 104%

Structure (SMILES): Nc1c2ccccc2nc2oc3ccccc3c12
- MIC [1]: > 100 mg/L
- Activity [4]: 113%
- Activity [5]: 114%
- Activity [6]: 107%
- Activity [7]: 110%
- Activity [8]: 72%
- Activity [9]: 84%

Structure (SMILES): CNc1c2ccccc2nc2oc3ccccc3c12
- MIC [1]: < 0.2 mg/L
- IC50 [2]: 5.55 mg/L (≈ 22.4 µM)
- Selectivity Index [3]: >27.75
- Activity [4]: 99%
- Activity [5]: 100%
- Activity [6]: 99%
- Activity [7]: 102%
- Activity [8]: 86%
- Activity [9]: 98%

Structure (SMILES): CN(C)c1c2ccccc2nc2oc3ccccc3c12
- MIC [1]: < 0.2 mg/L
- IC50 [2]: > 30 mg/L
- Selectivity Index [3]: >150
- Activity [4]: 48%
- Activity [5]: 87%
- Activity [6]: 76%
- Activity [7]: 108%
- Activity [8]: 91%
- Activity [9]: 102%

Structure (SMILES): COc1c2ccccc2nc2oc3ccccc3c12
- inhibition (INH) [10]: 99%
- MIC [1]: < 0.2 mg/L
- IC50 [2]: 11.77 mg/L (≈ 47.2 µM)
- Selectivity Index [3]: >58.85
- Activity [4]: 92%
- Activity [5]: 102%
- Activity [6]: 68%
- Activity [7]: 90%
- Activity [8]: 98%
- Activity [9]: 98%

Structure (SMILES): COc1cccc(Nc2c3ccccc3nc3oc4ccccc4c23)c1
- MIC [1]: 17.8 mg/L (≈ 52.4 µM)
- Activity [4]: 84%
- Activity [5]: 107%
- Activity [6]: 46%
- Activity [7]: 99%
- Activity [8]: 60%
- Activity [9]: 97%

Structure (SMILES): c1ccc(Oc2c3ccccc3nc3oc4ccccc4c23)cc1
- MIC [1]: > 100 mg/L
- Activity [4]: 64%
- Activity [5]: 94%
- Activity [6]: 91%
- Activity [7]: 99%
- Activity [8]: 108%
- Activity [9]: 108%

Structure (SMILES): CO[C@H]1/C=C/O[C@@]2(C)Oc3c(C)c(O)c4c(O)c(c(/C=N/N5CCN(C)CC5)c(O)c4c3C2=O)NC(=O)/C(C)=C\C=C\[C@H](C)[C@H](O)[C@@H](C)[C@@H](O)[C@@H](C)[C@H](OC(C)=O)[C@@H]1C [RIFAMPIN]
- MIC [1]: 0.125 mg/L (≈ 0.152 µM)
- IC50 [2]: 100 mg/L (≈ 122 µM)
- Selectivity Index [3]: 400
